Experimental data: ChEMBL document CHEMBL4152389, “Discovery of Novel, Drug-Like Ferroptosis Inhibitors with in Vivo Efficacy” (J Med Chem, 2018)
Converted amounts (≈) assume the structure as drawn. One block for each compound: values may come before it. The source made the active and inactive calls. The rule behind the calls is not given here.

Columns and labels:
[1] = Kinetic solubility in PBS at pH 7.4 after 2 hrs by turbidimetric method; type: physicochemical; details: read-out: Kinetic_solubility
Procedure, shortened: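 Kinetic solubility by turbidity (UV/VIS reading); final compound 3.125–200 μM, from 4 μL DMSO solution in 196 μL 10 mM PBS pH 7.4.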

[2] = test system: IMR-32; test: Inhibition of erastin-induced ferroptosis in human IMR32 cells preincubated for 1 hr followed by erastin stimulation and measured after 13 hrs by sytox green-based fluorescence assay; type: functional, cell-based
Procedure, shortened: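 IMR-32 neuroblastoma cells seeded at 25,000/well, next day pretreated 1 h in triplicate with 1/3 dilution series (5 μM to 0.68 nM) plus Sytox Green 1.6 μM, then erastin 10 μM.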

[3] = Intrinsic clearance in human liver microsomes at 50 uM after 15 mins to 24 hrs by LC/MS/MS analysis; type: ADME, microsome; details: read-out: CLH
Procedure, shortened: (§1)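 Intrinsic clearance calculated from measured microsomal half-life in human, mouse or rat liver microsomes, accounting for protein concentration and incubation volume with species-specific parameters.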

[4] = test system: Mus musculus; test: In vivo inhibition of iron sulphate-induced ferroptosis in C57BL/6N mouse assessed as LDH levels in plasma at 20 umol/kg, iv administered 15 mins prior to acute iron poisoning and measured after 2 hrs (reference value: 3572 +/- 185 U/L); type: functional
[5] = Metabolic stability in mouse plasma assessed as compound recovery at 50 uM after 6 hrs by LC/MS/MS analysis; type: ADME, cell-free; details: read-out: Drug recovery
Procedure, shortened: (§2)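 Compound incubated in human, rat or mouse plasma; percentage of remaining parent compound determined after 6 h.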

[6] = test system: Mus musculus; test: Toxicity in wild type mouse assessed as CK levels in plasma at 20 umol/kg, ip administered daily for 4 weeks measured at day 28 (reference value: 1501 +/- 196 U/L); type: organism-based; details: in vivo, 672 h
[7] = test system: Mus musculus; test: Toxicity in wild type mouse assessed as body temperature at 20 umol/kg, ip administered daily for 4 weeks measured during compound dosing (reference value: 37 +/- 0.6 degreeC); type: organism-based; details: in vivo, 672 h
[8] = Plasma concentration in Wistar rat at 5 mg/kg, iv after 0.083 to 24 hrs by UPLC-MS analysis; type: ADME, organism-based; details: in vivo
Procedure, shortened: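 Single iv 5 mg/kg to three male Wistar rats; blood sampled at 0.083, 0.25, 0.5, 1, 2, 4 and 24 h; plasma drug measured by UPLC–tandem quadrupole MS, detection limit 53.1 ng/mL.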

[9] = Metabolic stability in rat plasma assessed as compound recovery at 50 uM after 6 hrs by LC/MS/MS analysis; type: ADME, cell-free; details: read-out: Drug recovery; procedure, shortened: as §2
[10] = test system: Mus musculus; test: Toxicity in wild type mouse assessed as urea levels in plasma at 20 umol/kg, ip administered daily for 4 weeks measured at day 28 (reference value: 42 +/- 2 mg/dl); type: organism-based; details: in vivo, 672 h
[11] = Metabolic stability in human plasma assessed as compound recovery at 50 uM after 6 hrs by LC/MS/MS analysis; type: ADME, cell-free; details: read-out: Drug recovery; procedure, shortened: as §2
[12] = test system: Mus musculus; test: Toxicity in wild type mouse assessed as ALT levels in plasma at 20 umol/kg, ip administered daily for 4 weeks measured at day 28 (reference value: <25 U/L); type: organism-based; details: in vivo, 672 h
[13] = test system: Mus musculus; test: Toxicity in wild type mouse assessed as creatinine levels in plasma at 20 umol/kg, ip administered daily for 4 weeks measured at day 28 (reference value: <0.2 mg/dl); type: organism-based; details: in vivo, 672 h
[14] = test system: IMR-32; test: Inhibition of ferrous ammonium sulphate-induced ferroptosis in human IMR32 cells preincubated for 1 hr followed by ferrous ammonium sulphate stimulation and measured after 13 hrs by sytox green-based fluorescence assay
[15] = Intrinsic clearance in mouse liver microsomes at 50 uM after 15 mins to 24 hrs by LC/MS/MS analysis; type: ADME, microsome; details: read-out: CLH; procedure, shortened: as §1
[16] = Intrinsic clearance in rat liver microsomes at 50 uM after 15 mins to 24 hrs by LC/MS/MS analysis; type: ADME, microsome; details: read-out: CLH; procedure, shortened: as §1
[17] = test system: Mus musculus; test: Toxicity in wild type mouse assessed as LDH levels in plasma at 20 umol/kg, ip administered daily for 4 weeks measured at day 28 (reference value: 227 +/- 18 U/L); type: organism-based; details: in vivo, 672 h
[18] = test system: Mus musculus; test: Toxicity in wild type mouse assessed as relative gain in body weight at 20 umol/kg, ip administered daily for 4 weeks measured during compound dosing (reference value: 14.8 +/- 3.4%); type: organism-based; details: in vivo, 672 h
[19] = test system: Mus musculus; test: Toxicity in wild type mouse assessed as AST levels in plasma at 20 umol/kg, ip administered daily for 4 weeks measured at day 28 (reference value: 110 +/- 8 U/L); type: organism-based; details: in vivo, 672 h
[20] = test system: Mus musculus; test: Toxicity in wild type mouse assessed as troponin levels in plasma at 20 umol/kg, ip administered daily for 4 weeks measured at day 28 (reference value: 0.041 +/- 0.005 ug/l); type: organism-based; details: in vivo, 672 h
[21] = Half life in human liver microsomes at 10 uM in presence of NADPH regenerating system by LC/MS/MS analysis; type: ADME, microsome
Procedure, shortened: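 Incubation with human liver microsomes; metabolism by CYP450 and other NADP-dependent enzymes monitored and expressed as half-life (h).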

SMILES: CNCCNS(=O)(=O)c1ccc(NC2CCCCC2)c(N)c1.Cl
solubility kinetic at 2 h [1]: > 200 µM | IC50 [2]: 214 nM

SMILES: CN1CCN(CCNS(=O)(=O)c2ccc(NC3CCCCC3)c(NCc3ccccc3)c2)CC1
solubility kinetic at 2 h [1]: > 200 µM | IC50 [2]: 1070 nM

SMILES: COCCNS(=O)(=O)c1ccc(NC2CCCCC2)c(NCc2ccccc2)c1
solubility kinetic at 2 h [1]: 25 to 50 µM (≈ 10.4 to 20.9 µg/mL) | IC50 [2]: 22 nM

SMILES: Cl.Nc1cc(S(=O)(=O)NCCN2CCNCC2)ccc1NC1CCCCC1
solubility kinetic at 2 h [1]: > 200 µM | IC50 [2]: 296 nM

SMILES: Cl.O=S(=O)(NCCN1CCNCC1)c1ccc(NC2CCCCC2)c(NCc2ccccc2)c1
solubility kinetic at 2 h [1]: > 200 µM | CLint scaled at 50 µM [3]: 1.1 mL/min/kg | Activity [4]: 2346 U/L | remaining at 6 h, 50 µM [5]: 100% | Activity [6]: 1865 U/L | T [7]: 37 °C | Cp [8]: < 53.1 ng/mL | remaining at 6 h, 50 µM [9]: 85.8% | Activity [10]: 43 mg/dL | remaining at 6 h, 50 µM [11]: 84.2% | Activity [12]: < 25 U/L | Activity [13]: < 0.2 mg/dL | inhibition [14]: Active | CLint scaled at 50 µM [15]: 18 mL/min/kg | IC50 [2]: 10 nM | CLint scaled at 50 µM [16]: 3.4 mL/min/kg | Activity [17]: 263 U/L | Activity [18]: 10.4% | Activity [19]: 123 U/L | Activity [20]: 0.044 µg/L

SMILES: CNCCNS(=O)(=O)c1ccc(NC2CCCCC2)c(NCc2ccccc2)c1.Cl
solubility kinetic at 2 h [1]: > 200 µM | CLint scaled at 50 µM [3]: 1.7 mL/min/kg | Activity [4]: 2093 U/L | remaining at 6 h, 50 µM [5]: 100% | remaining at 6 h, 50 µM [9]: 65.8% | remaining at 6 h, 50 µM [11]: 90.3% | inhibition [14]: Active | CLint scaled at 50 µM [15]: 139 mL/min/kg | IC50 [2]: 3 nM | CLint scaled at 50 µM [16]: 161 mL/min/kg

SMILES: CCOC(=O)c1ccc(NC2CCCCC2)c(N)c1
solubility kinetic at 2 h [1]: > 200 µM | Activity [4]: 2898 U/L | remaining at 6 h, 50 µM [5]: 0% | remaining at 6 h, 50 µM [9]: 1.1% | remaining at 6 h, 50 µM [11]: 47.3% | inhibition [14]: Active | half-life at 10 µM [21]: 6.54 min | IC50 [2]: 33 nM

SMILES: Nc1cc(S(=O)(=O)NCCN2CCOCC2)ccc1NC1CCCCC1
solubility kinetic at 2 h [1]: > 200 µM | IC50 [2]: 448 nM

SMILES: COCCNS(=O)(=O)c1ccc(NC2CCCCC2)c(N)c1
solubility kinetic at 2 h [1]: > 200 µM | IC50 [2]: 492 nM

SMILES: O=S(=O)(NCCN1CCOCC1)c1ccc(NC2CCCCC2)c(NCc2ccncc2)c1
solubility kinetic at 2 h [1]: > 200 µM | IC50 [2]: 191 nM

SMILES: CN1CCN(CCNS(=O)(=O)c2ccc(NC3CCCCC3)c(N)c2)CC1
solubility kinetic at 2 h [1]: > 200 µM | IC50 [2]: 236 nM

SMILES: Cl.NCCNS(=O)(=O)c1ccc(NC2CCCCC2)c(NCc2ccccc2)c1
solubility kinetic at 2 h [1]: > 200 µM | CLint scaled at 50 µM [3]: 1.3 mL/min/kg | Activity [4]: 2293 U/L | remaining at 6 h, 50 µM [5]: 100% | remaining at 6 h, 50 µM [9]: 100% | remaining at 6 h, 50 µM [11]: 100% | inhibition [14]: Active | CLint scaled at 50 µM [15]: 4.8 mL/min/kg | IC50 [2]: 12 nM | CLint scaled at 50 µM [16]: 27.4 mL/min/kg

SMILES: Cl.NCCNS(=O)(=O)c1ccc(NC2CCCCC2)c(N)c1
solubility kinetic at 2 h [1]: > 200 µM | IC50 [2]: 306 nM

SMILES: COCCNS(=O)(=O)c1ccc(NC2CCCCC2)c(NCc2ccncc2)c1
solubility kinetic at 2 h [1]: > 200 µM | IC50 [2]: 97 nM

Continued, in another order:

solubility kinetic at 2 h [1]: > 200 µM
SMILES: CN(C)CCNS(=O)(=O)c1ccc(NC2CCCCC2)c(NCc2ccncc2)c1
IC50 [2]: 1560 nM

solubility kinetic at 2 h [1]: > 200 µM
SMILES: CN1CCN(CCNS(=O)(=O)c2ccc(NC3CCCCC3)c(NCc3ccncc3)c2)CC1
IC50 [2]: 1520 nM

solubility kinetic at 2 h [1]: > 200 µM
SMILES: CN(C)CCNS(=O)(=O)c1ccc(NC2CCCCC2)c(NCc2ccccc2)c1
IC50 [2]: 554 nM

solubility kinetic at 2 h [1]: > 200 µM
SMILES: CNCCNS(=O)(=O)c1ccc(NC2CCCCC2)c(NCc2ccncc2)c1.Cl
IC50 [2]: 157 nM

solubility kinetic at 2 h [1]: 100 to 200 µM
SMILES: Cl.NCCNS(=O)(=O)c1ccc(NC2CCCCC2)c(NCc2ccncc2)c1
IC50 [2]: 112 nM

solubility kinetic at 2 h [1]: 50 to 100 µM (≈ 23.6 to 47.3 µg/mL) | CLint scaled at 50 µM [3]: 22.6 mL/min/kg | remaining at 6 h, 50 µM [5]: 100% | remaining at 6 h, 50 µM [9]: 100% | remaining at 6 h, 50 µM [11]: 100% | CLint scaled at 50 µM [15]: 1220 mL/min/kg | CLint scaled at 50 µM [16]: 326 mL/min/kg
SMILES: O=S(=O)(NCCN1CCOCC1)c1ccc(NC2CCCCC2)c(NCc2ccccc2)c1
IC50 [2]: 24 nM

solubility kinetic at 2 h [1]: > 200 µM
SMILES: Cl.O=S(=O)(NCCN1CCNCC1)c1ccc(NC2CCCCC2)c(NCc2ccncc2)c1
IC50 [2]: 442 nM

solubility kinetic at 2 h [1]: > 200 µM
SMILES: CN(C)CCNS(=O)(=O)c1ccc(NC2CCCCC2)c(N)c1
IC50 [2]: 160 nM
